In one assay the test system is NCI-H1975. Kind of assay: Antiproliferative activity against human NCI-H1975 cells harboring EGFR L858R/T790M mutant assessed as reduction in cell viability incubated for 72 hrs by CCK8 assay. In kind it is functional, cell-based. As to conditions: NCI-H1975, 72 h. The method in brief: (§1)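 Cells kept as monolayers at 37 °C, 5% CO2, seeded 3000-4000/well for 12 h, then exposed to compounds for 72 h. CCK-8 added for 1-2 h at 37 °C, absorbance read at 450 nm. Each dose run in triplicate, experiment repeated at least three times. IC50 taken from dose-response curves.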

The next assay relates to NCI-H23. Kind of assay: Antiproliferative activity against human NCI-H23 cells harboring KRAS mutant assessed as reduction in cell viability incubated for 72 hrs by CCK8 assay. In kind it is functional, cell-based. As to conditions: NCI-H23, 72 h. The method in brief:
as §1

Assay [1] is described as follows: Selectivity index, ratio of IC50 for human A-431 cells harboring wild type EGFR (unknown origin) to IC50 for human NCI-H1975 cells harboring EGFR L858R/T790M mutant.
A further assay concerns A549. Briefly: Antiproliferative activity against human A549 cells harboring KRAS G12S mutant assessed as reduction in cell viability incubated for 72 hrs by CCK8 assay. Conditions: A549, 72 h. In kind it is functional, cell-based. The method in brief: as §1
The next assay deals with L02. Kind of assay: Antiproliferative activity against human L02 cells assessed as reduction in cell viability incubated for 72 hrs by CCK8 assay. As to conditions: L02, 72 h. Type of assay: cell-based.
A short description of assay [2]: Cytotoxicity against human HBE cells assessed as reduction in cell viability incubated for 72 hrs by CCK8 assay. In kind it is cell-based. The gist of the method: as §1
In assay [3] the target is Epidermal growth factor receptor (Homo sapiens, UniProt P00533, L858R/T790M). Kind of assay: Inhibition of EGFR L858R/T790M double mutant (unknown origin) measured after 60 mins by ADP-Glo kinase based luminescence assay.
A further assay relates to ASPC1. Briefly: Antiproliferative activity against human ASPC1 cells assessed as reduction in cell viability incubated for 72 hrs by CCK8 assay. Type of assay: functional, cell-based. Conditions: ASPC1, 72 h. The gist of the method:
as §1

Assay [4] deals with Epidermal growth factor receptor (Homo sapiens, UniProt P00533). Briefly: Inhibition of wild type EGFR (unknown origin) measured after 60 mins by ADP-Glo kinase based luminescence assay.
The subject of the next assay is A-431. Kind of assay: Cytotoxicity against human A-431 cells harboring wild type EGFR assessed as reduction in cell viability incubated for 72 hrs by CCK8 assay. In kind it is cell-based. Conditions: A-431, 72 h. The gist of the method:
as §1

Results on 15 compounds are retold here after ChEMBL document CHEMBL4831496, “Noncovalent EGFR T790M/L858R inhibitors based on diphenylpyrimidine scaffold: Design, synthesis, and bioactivity evaluation for the treatment of NSCLC” (Eur J Med Chem, 2021).

Epidermal growth factor receptor (Homo sapiens, UniProt P00533, L858R/T790M), sequence (P00533 25-1210 T790M/L858R limits assumed): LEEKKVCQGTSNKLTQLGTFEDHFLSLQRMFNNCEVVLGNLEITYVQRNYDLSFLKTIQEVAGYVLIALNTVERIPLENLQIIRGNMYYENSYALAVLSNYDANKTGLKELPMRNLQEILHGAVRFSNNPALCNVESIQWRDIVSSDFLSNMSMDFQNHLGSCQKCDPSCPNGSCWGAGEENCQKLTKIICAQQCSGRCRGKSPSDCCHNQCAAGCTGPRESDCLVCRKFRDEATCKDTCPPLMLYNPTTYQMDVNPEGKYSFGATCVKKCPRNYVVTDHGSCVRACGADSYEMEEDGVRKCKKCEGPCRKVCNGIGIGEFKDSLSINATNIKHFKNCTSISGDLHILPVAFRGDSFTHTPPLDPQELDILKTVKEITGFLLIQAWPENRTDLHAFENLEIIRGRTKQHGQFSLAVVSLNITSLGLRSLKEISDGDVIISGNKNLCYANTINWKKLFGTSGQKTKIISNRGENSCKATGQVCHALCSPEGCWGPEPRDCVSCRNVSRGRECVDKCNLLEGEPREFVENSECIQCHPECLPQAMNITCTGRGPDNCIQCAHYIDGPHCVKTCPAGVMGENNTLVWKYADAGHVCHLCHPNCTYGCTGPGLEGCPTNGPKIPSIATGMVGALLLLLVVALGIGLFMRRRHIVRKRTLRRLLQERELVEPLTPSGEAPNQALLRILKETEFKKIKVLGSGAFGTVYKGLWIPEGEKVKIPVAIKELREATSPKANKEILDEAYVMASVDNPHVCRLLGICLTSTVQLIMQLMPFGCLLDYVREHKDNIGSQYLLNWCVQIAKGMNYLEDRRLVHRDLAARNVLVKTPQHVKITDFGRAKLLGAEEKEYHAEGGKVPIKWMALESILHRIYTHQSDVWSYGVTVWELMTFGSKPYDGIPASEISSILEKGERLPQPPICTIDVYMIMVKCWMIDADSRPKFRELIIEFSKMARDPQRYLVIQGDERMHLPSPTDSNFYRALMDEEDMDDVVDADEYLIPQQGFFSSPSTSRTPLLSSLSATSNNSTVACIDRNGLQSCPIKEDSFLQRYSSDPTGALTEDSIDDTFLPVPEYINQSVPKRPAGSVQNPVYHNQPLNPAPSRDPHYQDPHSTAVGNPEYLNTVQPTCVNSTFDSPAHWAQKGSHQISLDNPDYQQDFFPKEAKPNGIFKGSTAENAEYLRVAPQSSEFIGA
Epidermal growth factor receptor (Homo sapiens, UniProt P00533), sequence (P00533 whole entry): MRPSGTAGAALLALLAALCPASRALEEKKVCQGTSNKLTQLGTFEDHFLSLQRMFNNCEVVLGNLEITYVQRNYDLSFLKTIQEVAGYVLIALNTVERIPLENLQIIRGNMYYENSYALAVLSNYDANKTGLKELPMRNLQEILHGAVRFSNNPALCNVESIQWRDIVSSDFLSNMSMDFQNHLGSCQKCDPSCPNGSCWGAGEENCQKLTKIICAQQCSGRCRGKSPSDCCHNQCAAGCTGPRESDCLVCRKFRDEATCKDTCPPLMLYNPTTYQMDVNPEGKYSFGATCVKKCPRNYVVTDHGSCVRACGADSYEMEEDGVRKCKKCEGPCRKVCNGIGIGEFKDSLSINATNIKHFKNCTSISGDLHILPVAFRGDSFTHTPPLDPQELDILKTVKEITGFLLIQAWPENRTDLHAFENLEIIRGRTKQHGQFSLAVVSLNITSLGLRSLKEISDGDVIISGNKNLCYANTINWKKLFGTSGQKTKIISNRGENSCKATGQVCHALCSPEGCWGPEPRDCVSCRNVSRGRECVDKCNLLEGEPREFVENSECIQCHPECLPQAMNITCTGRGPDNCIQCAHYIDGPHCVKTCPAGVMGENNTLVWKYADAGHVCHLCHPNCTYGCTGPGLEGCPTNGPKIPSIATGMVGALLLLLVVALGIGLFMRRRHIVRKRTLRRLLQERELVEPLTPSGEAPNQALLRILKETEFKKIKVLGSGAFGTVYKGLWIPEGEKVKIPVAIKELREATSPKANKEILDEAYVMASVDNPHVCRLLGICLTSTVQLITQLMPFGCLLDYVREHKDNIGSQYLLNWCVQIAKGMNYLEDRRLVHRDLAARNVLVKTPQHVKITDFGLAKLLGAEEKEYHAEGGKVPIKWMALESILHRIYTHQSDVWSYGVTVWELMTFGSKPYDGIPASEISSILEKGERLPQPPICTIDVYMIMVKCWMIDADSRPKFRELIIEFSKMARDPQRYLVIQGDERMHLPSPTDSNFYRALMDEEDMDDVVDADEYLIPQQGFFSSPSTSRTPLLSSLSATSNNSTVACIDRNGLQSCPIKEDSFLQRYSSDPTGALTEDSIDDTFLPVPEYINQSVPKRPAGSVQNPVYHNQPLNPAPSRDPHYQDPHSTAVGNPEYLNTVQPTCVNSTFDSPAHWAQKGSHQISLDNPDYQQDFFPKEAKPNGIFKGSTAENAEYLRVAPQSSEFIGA

For `CNC(=O)c1ccccc1Nc1nc(Nc2ccc(CN3CCC(C(=O)NO)CC3)cc2)ncc1Cl`, the IC50 turned out to be 245 nM with NCI-H1975; 8420 nM in the assay on NCI-H23; 245 nM in the assay on A549; 1280 nM in the assay on L02; 15900 nM in assay [2]; 117 nM in assay [3]. The IC50 in the assay on ASPC1 worked out at 374 nM; in [4] it was 1.09 nM; in the assay with A-431 it was 1160 nM. In assay [1], the “Ratio IC50” value came to 4.72.
`C=CC(=O)Nc1cc(Nc2nccc(-c3cn(C)c4ccccc34)n2)c(OC)cc1N(C)CCN(C)C` [OSIMERTINIB]: the IC50 in the assay with NCI-H1975 is […].
As to `CNC(=O)c1ccccc1Nc1nc(Nc2ccc(NC(=O)CN3CCOCC3)c(C)c2)ncc1Cl`, the 50% inhibitory concentration (IC50) with NCI-H1975 worked out at 333 nM; in assay [3], 3.89 nM.
With `O=C(NO)c1ccccc1Nc1nc(Nc2ccc(CN3CCOCC3)cc2)ncc1Cl`, the IC50 was below 78.1 nM with NCI-H1975; 554 nM in the assay on NCI-H23; below 78 nM in the assay on A549; below 1250 nM in the assay with L02; 29100 nM in assay [2]; 98.8 nM in [3]. Further, the half-maximal inhibitory concentration (IC50) in the assay on ASPC1 was below 156 nM; in assay [4], 4.5 nM; with A-431, 2430 nM. Also, the “Ratio IC50” value in [1] is on record as above 31.08.
Take `CN1CCN(c2ccc(Nc3ncc(Cl)c(Nc4ccccc4C(=O)NO)n3)cc2)CC1`: the concentration for half-maximal inhibition (IC50) in the assay with NCI-H1975 was below 78.1 nM; with NCI-H23 it was 217 nM; in the assay with A549, below 78 nM; in the assay with L02, below 1250 nM; in assay [2], 22600 nM; in assay [3], 68.8 nM. The IC50 with ASPC1 is below 156 nM; in [4] it was 6.56 nM; with A-431 it was 253 nM. For the same compound, the “Ratio IC50” value in [1] was above 3.24.
In the case of `O=C(COc1ccc(Nc2ncc(Cl)c(Nc3ccccc3C(=O)NO)n2)cc1)NO`, the concentration for half-maximal inhibition (IC50) with NCI-H1975 is 1110 nM; with NCI-H23 it was 6400 nM; in the assay with A549 it was 1110 nM; with L02 it was 7870 nM; in assay [2], above 40000 nM; in [3], 65.4 nM. Besides, the IC50 in the assay on ASPC1 was found to be 1580 nM; in assay [4] it was 50.2 nM; in the assay with A-431 it was 2060 nM. Also, the “Ratio IC50” value in assay [1] is 1.86.
For the compound `O=C(NO)c1ccccc1Nc1nc(Nc2ccc(N3CCOCC3)cc2)ncc1Cl`, the IC50 with NCI-H1975 is 109 nM; in the assay with NCI-H23, 801 nM; in the assay on A549 it was 109 nM; in the assay with L02, 2190 nM; in assay [2], above 40000 nM; in [3], 116 nM. Further, the 50% inhibitory concentration (IC50) in the assay with ASPC1 stood at 1410 nM; in [4], 169 nM; in the assay with A-431, 1580 nM. Also, in assay [1], the “Ratio IC50” value is on record as 14.46.
For the compound `CNC(=O)c1ccccc1Nc1nc(Nc2ccc(OCCCN3CCC(C(=O)NO)CC3)cc2)ncc1Cl`, the IC50 is 156 nM in the assay on NCI-H1975; 2110 nM in the assay on NCI-H23; 156 nM in the assay on A549; below 1250 nM in the assay with L02; 8570 nM in assay [2]; 45 nM in assay [3]. Further, the figures for the half-inhibitory concentration (IC50) (in the assay with ASPC1; in [4]; in the assay on A-431) were below 156 nM, 46.7 nM and 448 nM, respectively. For the same compound, the “Ratio IC50” value in [1] was found to be 2.88.
For `O=C(NO)c1ccccc1Nc1nc(Nc2ccc(OCC(=O)N3CCOCC3)cc2)ncc1Cl`, the concentration for half-maximal inhibition (IC50) in the assay with NCI-H1975 is 129 nM; in the assay on NCI-H23, 820 nM; with A549 it was 129 nM; in the assay with L02, 4810 nM; in assay [2], 20200 nM; in assay [3] it was 16 nM. Besides, the half-maximal inhibitory concentration (IC50) with ASPC1 worked out at 530 nM; in assay [4], 57.3 nM; in the assay with A-431, 670 nM. In assay [1], the “Ratio IC50” value is 5.19.
As to `O=C(O)c1ccccc1Nc1nc(Nc2ccc(OCC(=O)N3CCOCC3)cc2)ncc1Cl`, the half-maximal inhibitory concentration (IC50) with NCI-H1975 was above 10000 nM; in the assay on L02 it was 15500 nM; in assay [3], 199 nM; in [4] it was 81.4 nM.
Regarding `CN1CCN(CCOc2ccc(Nc3ncc(Cl)c(Nc4ccccc4C(=O)NO)n3)cc2)CC1`, the IC50 in the assay with NCI-H1975 turned out to be 822 nM; in the assay on NCI-H23, 642 nM; in the assay with A549, 203 nM; with L02 it was 1950 nM; in assay [2], 29800 nM; in [3] it was 6.82 nM. Further, the IC50 with ASPC1 was 244 nM; in assay [4], 0.763 nM; in the assay on A-431, 692 nM. Moreover, in [1], the “Ratio IC50” value is listed as 0.84.
In the case of `O=C(NO)c1ccccc1Nc1nc(Nc2ccc(OCCCN3CCOCC3)cc2)ncc1Cl`, the IC50 in the assay on NCI-H1975 was 321 nM; in the assay with NCI-H23, 665 nM; with A549 it was 321 nM; in the assay on L02, 1730 nM; in assay [2] it was 26500 nM; in assay [3] it was 64.8 nM. The results for the half-maximal inhibitory concentration (IC50) (in the assay with ASPC1; in assay [4]; in the assay on A-431) were 1230 nM, 1.25 nM and 1400 nM, respectively. For the same compound, the “Ratio IC50” value in assay [1] was determined as 4.38.
Take `O=C(CN1CCOCC1)Nc1ccc(Nc2ncc(Cl)c(Nc3ccccc3C(=O)NO)n2)cc1`: the half-maximal inhibitory concentration (IC50) was 385 nM in the assay with NCI-H1975; 1740 nM in the assay on NCI-H23; 385 nM in the assay on A549; 2110 nM in the assay with L02; above 40000 nM in assay [2]; 113 nM in [3]. Besides, the concentration for half-maximal inhibition (IC50) with ASPC1 stood at 750 nM; in [4], 126 nM; in the assay on A-431 it was 1530 nM. For the same compound, the “Ratio IC50” value in [1] worked out at 3.98.
As to `CNC(=O)c1ccccc1Nc1nc(Nc2ccc(N3CCC(C(=O)NO)CC3)cc2)ncc1Cl`, the IC50 amounted to 329 nM in the assay with NCI-H1975; 1540 nM in the assay with NCI-H23; 329 nM in the assay with A549; 1730 nM in the assay on L02; 12600 nM in assay [2]; 49.9 nM in assay [3]. The IC50 worked out at 499 nM in the assay on ASPC1, 119 nM in [4] and 127 nM in the assay on A-431. The “Ratio IC50” value in [1] amounted to 0.39.
`CCOC(=O)c1ccccc1Nc1nc(Nc2ccc(OCC(=O)N3CCOCC3)cc2)ncc1Cl`: the IC50 came out at 2900 nM in the assay on NCI-H1975, 30200 nM with L02, 0.245 nM in assay [3] and 32 nM in assay [4].
